MC4R antag cAMP = antagonists of human melanocortin 4 receptor (MC4R) | P32245 | MC4R-expressing cells, MTII-stimulated cAMP, LANCE TR-FRET | inhibition, % at 6.5 µM | 360,000 compounds, 0.48% hits;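 active means inhibition above its plate's cutoff, the mean of tested wells on that plate plus 3 SD, cut at about 29% in these data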;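 further: 0% = Melanotan II alone and 100% = Melanotan II plus saturating MCL0020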
Target sequence (P32245 whole entry, looked up): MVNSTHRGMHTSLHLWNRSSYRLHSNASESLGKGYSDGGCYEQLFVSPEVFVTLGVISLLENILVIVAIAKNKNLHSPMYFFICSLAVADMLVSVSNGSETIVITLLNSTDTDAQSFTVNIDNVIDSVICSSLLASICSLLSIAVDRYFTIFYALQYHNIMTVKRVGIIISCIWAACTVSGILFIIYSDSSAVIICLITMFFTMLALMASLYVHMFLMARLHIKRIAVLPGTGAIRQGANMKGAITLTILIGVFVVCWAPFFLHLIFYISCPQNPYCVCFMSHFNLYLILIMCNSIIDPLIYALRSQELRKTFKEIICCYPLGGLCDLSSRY
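Material – human MC4R-expressing U2OS cells · Repeats – no replicates · Detection – TR-FRET with Eu-cAMP and labeled anti-cAMP, 671 nm · Times – compound 30 min, challenge 1 h, detection 1 h · Compound – single nominal compound dose of 6.5 µM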
MC4R barr agon = activates human MC4R beta-arrestin recruitment. P32245. U2OS MC4R beta-arrestin complementation, luminescence; percent of melanotan II response, DMSO zero. activation, % at 8.9 µM. 360,000 compounds, 0.98% hits. AID 540308;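 active means activation above a per-plate cutoff, the mean activation of sample wells on that plate plus 3 SD, cut at about 8% in these data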
MPTP block = inhibitors of mitochondrial permeability transition pore. AID 602449. 360,000 compounds, 1.4% hits. inhibition, % at 10 µM. isolated mouse mitochondria, Ca2+ swelling absorbance, 30 min;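 active means inhibition of 50% or more, scaled per plate between neutral and stimulator controls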;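 further: 0% = DMSO wells given calcium and 100% = 1 mM EGTA wells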
SMARCA2 activ = activators of SMARCA2 function; 370,000 compounds, 1% hits; MG213 cells, MMTV-luciferase reporter, dexamethasone, overnight; activation, % at 9.1 µM; AID 652017; in the data active means activation above about 7.8%;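 further: 0% = vehicle wells and 100% = reference activator wells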
ATG4B inhibitor = inhibitors of human ATG4B cysteine protease | ATG4B cleavage of LC3-PLA2, NBD-HPC fluorescence, 1 h | 340,000 compounds, 0.51% hits | inhibition, % at 8.33 µM | AID 504462 | Q9Y4P1; in the data active means inhibition above about 40%
Rh123 counter = Rhodamine 123 counter-screen of mitochondrial pore hits. shares compounds with MPTP block. isolated mitochondria, membrane potential, Rhodamine 123 fluorescence. inhibition, % at 10 µM. 5,000 compounds, 78% hits; in the data active means inhibition above about 22%;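 further: 0% = DMSO vehicle and 100% = positive control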
MPTP abs DR = dose response confirmation of mitochondrial permeability transition pore inhibitors | shares compounds with MPTP block | isolated mitochondria swelling, absorbance | IC50, µM | 780 compounds, 58% hits | AID 651561; in the data active means IC50 below about 20 µM
MPTP counter DR = counter-screen for mitochondrial permeability transition pore inhibitors, dose response; IC50, µM; 780 compounds, 49% hits; isolated mitochondria counterscreen, fluorescence read-out; shares compounds with MPTP block; in the data active means IC50 below about 80 µM
An asterisk follows results filed as active; i = inactive; · = no result given; ! = not confirmed by another sample. Hits are enriched below; roughly 4.1% of the tested compounds scored in any of these assays.

SMILES	MC4R antag cAMP	MC4R barr agon	MPTP block	SMARCA2 activ	ATG4B inhibitor	Rh123 counter	others
COC(=O)[C@]1(CNC(=O)c2cc(F)ccc2F)CC(=O)N(C)[C@@H]1c1ccccc1	·	·	·	-3	·	·
Cc1nn(C(C)C(=O)NNC(=S)Nc2ccc(Cl)cc2)c(C)c1[N+](=O)[O-] (centres undefined)	2	-2	51*	4	7	60*
COc1ccc(CN(C)S(=O)(=O)c2nnc(NC(=O)c3cccc(F)c3)s2)cc1	5	0	54*	1	-1	81*
COc1ccc(Cl)cc1N(C(=O)Nc1cccc(Cl)c1)C1=NCC(C)S1 (centres undefined)	12	-1	92*	-1	-2	89*
CNC(=S)Nc1ccc([N+](=O)[O-])cc1C	7	-3	-2	1	1	·
Cc1ccc2c(c1)c1c(n2CC(O)CNC2CCCCC2)CCCC1 (centres undefined)	-2	9.0*	80*	0	-1	-20
Cc1ccc(NC(=O)CSc2nnc(-c3ccccc3F)n2-c2ccccc2)c(C)c1	·	·	·	-7	·	·
N#Cc1cc(C(=O)c2cc(Br)ccc2O)cn(C2CCCCC2)c1=O	14	4	94*	-3	13	82*
OC(COCC(F)(F)C(F)(F)C(F)(F)C(F)F)Cn1c2ccc(Cl)cc2c2cc(Cl)ccc21 (centres undefined)	4	-2	80*	·	-3	52*
CCN1CCN(c2ccc(S(=O)(=O)N3CCCCC3)cc2NC(=O)/C=C/c2ccc(F)cc2)CC1	3	-1	78*	6	2	-18	MPTP abs DR=i
CC(C)C[C@H]1COc2cccc(N3CCOCC3)c2S(=O)(=O)N1	·	·	·	-4	·	·
O=C1/C(=C\c2ccccn2)SC(=S)N1c1ccc(S(=O)(=O)Nc2nccs2)cc1	17	-3	70*	-2	-6	48*
CCCOc1ccc(CSc2nc3ccccc3[nH]2)cc1	0	1	98*	-2	5	92*
O=[N+]([O-])c1cccc(-c2nc(-c3cccs3)c(-c3cccs3)[nH]2)c1	7	4	104*	-3	-2	53*
O=S(=O)(c1ccc(Cl)c(NC(=S)N/N=C/c2c(F)cccc2F)c1)N1CCOCC1	17	-1	57*	-1	-7	47*
Cc1ccc(-c2nnc(NCc3ccccc3)c3ccccc23)cc1	12	4	65*	-1	6	85*
Cc1cc(/C=N/n2cnnc2)c(C)n1-c1ccc(OCc2ccc(F)cc2)cc1	3	0	99*	-6	19	93*
COC(=O)C1CN(Cc2ccccc2)CCS(=O)(=O)N1Cc1cn(Cc2ccc(F)cc2)nn1 (centres undefined)	·	·	·	4	·	·
Cc1ccc(NC(=O)Cc2ccc(Cl)c(Cl)c2)cc1S(=O)(=O)N(C)C	6	1	88*	-5	-1	88*
CCCCN1CCS(=O)(=O)N(Cc2cn(Cc3ccc(C)cc3)nn2)C(C(=O)OC)C1 (centres undefined)	·	·	·	2	·	·
CN[C@H]1C[C@H]2c3[nH]c4c(-c5ccc6c(c5)OCO6)cccc4c3CCN2C[C@H]1[C@H](C)O	·	·	·	-4	·	·
Fc1ccc(C2=Nn3c(nnc3C3CCCCC3)SC2)cc1	·	·	·	-7	·	·
CCc1ccc(NC(=O)CCNC(=O)Cn2ccc3ccccc3c2=O)cc1	4	-2	-2	1	-15	·
CCCCN(C)C(=O)CSc1nnc(-c2cccnc2)n1C1CCCCC1	·	·	·	2	·	·
COCC(C)n1c(-c2ccc3c(c2)NC(=O)CO3)csc1=Nc1ccc(OC(F)F)cc1 (centres undefined)	13	-2	70*!	-6	-8	54*
SMILES	MC4R antag cAMP	MC4R barr agon	MPTP block	SMARCA2 activ	ATG4B inhibitor	Rh123 counter	others
Cc1snc(S(=O)(=O)/C(C#N)=N/Nc2cccc(C(F)(F)F)c2)c1C#N	5	-1	104*	·	-7	90*
Cc1ccc(SCCC(=O)N/N=C/c2ccccc2O)cc1	6	0	52*	-7	-9	45*
COc1cc(-c2coc3c(C(=O)NCc4ccc(OC)c(OC)c4)cccc23)ccc1O	4	-1	73*	-6	·	58*
COc1cccc(N2CCN(CC(=O)NCc3c(F)cccc3F)CC2)c1	·	·	·	-3	·	·
CN(C)CC1CCCCC1OC(=O)c1ccc(S(=O)(=O)N(C)c2ccccc2)cc1 (centres undefined)	5	-1	81*	-2	7	0	MPTP abs DR=12*;MPTP counter DR=61*
COC(=O)[C@]12C[C@H](CC(=O)NCc3cccc(C(F)(F)F)c3)C(=O)N(Cc3ccc4c(c3)OCO4)C1=C[C@H](C(C)C)O[C@@H]2C1CC1	·	·	·	-2	·	·
CCC(NC(=O)C1CCCN(c2ncccn2)C1)c1ccccc1 (centres undefined)	·	·	·	-4	·	·
Cc1ccc(NC(=O)COc2cccc(/C=C3\SC(=S)N(CCC(=O)O)C3=O)c2)cc1Cl	11	2	51*	3	-5	26*
Cc1cnc(C(=O)N2CCN(S(=O)(=O)c3cc(C(F)(F)F)cc(C(F)(F)F)c3)CC2)cn1	8	1	88*	0	0	105*
O=C(O)C1CCCCC1C(=O)N1CC=C(c2ccccc2)CC1 (centres undefined)	-8	-2	74*	-4	-11	11	MPTP abs DR=>100;MPTP counter DR=>80
O=C(Nc1cccnc1)Nc1cccc([N+](=O)[O-])c1	10	-1	62*	-1	-4	89*
Cn1c(=O)c(=O)n(C)c2cc(S(=O)(=O)N3CCN(Cc4ccc(F)cc4)CC3)ccc21	·	·	·	0	·	·
O=C(OC12CCCN(C1)/C(=C/c1cccc(Cl)c1)C2)c1ccco1 (centres undefined)	·	·	·	-4	·	·
COc1cc(C=Nn2c(-c3ccc(F)cc3)n[nH]c2=S)ccc1OCc1ccccc1	·	·	·	-2	·	·
COc1cc(NC(=O)CSc2c3c(nc4ccccc24)CCC3)cc(OC)c1OC	4	-1	0	-2	10	·
CC(=O)Nc1ccc(S(=O)(=O)NCCC(=O)OCC(=O)c2ccc(Br)cc2)cc1	10	-4	59*	0	-14	87*
O=C(NC1CCCCN(Cc2cccc(C(F)(F)F)c2)C1=O)c1ccc(Cl)c(Cl)c1 (centres undefined)	·	·	·	-3	·	·
CCOC(=O)N1CCN(CCC(=O)c2ccc(Cl)cc2)CC1	14	-3	103*	3	-7	4	MPTP abs DR=i;MPTP counter DR=>80
O=C1C(NC(=O)N2c3ccccc3C=Cc3ccccc32)CCCCN1Cc1cccc(C(F)(F)F)c1 (centres undefined)	·	·	·	-1	·	·

Screens from PubChem.
